Compound activity as filed in PubChem.
STEP block = STEP phosphatase inhibitors, primary screen, biochemical, fluorescence intensity, uHTS; AID 588621, 2011; inhibition, % at 20 µM; recombinant STEP, OMFP fluorogenic substrate; actives 0.25% (n = 360,000);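 active = inhibition at 20 µM, scaled per plate between control wells, above about 37%, limit read from the data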;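 also: 0% = DMSO with enzyme and substrate and 100% = substrate only without enzyme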
Target sequence (P54829 whole entry, looked up): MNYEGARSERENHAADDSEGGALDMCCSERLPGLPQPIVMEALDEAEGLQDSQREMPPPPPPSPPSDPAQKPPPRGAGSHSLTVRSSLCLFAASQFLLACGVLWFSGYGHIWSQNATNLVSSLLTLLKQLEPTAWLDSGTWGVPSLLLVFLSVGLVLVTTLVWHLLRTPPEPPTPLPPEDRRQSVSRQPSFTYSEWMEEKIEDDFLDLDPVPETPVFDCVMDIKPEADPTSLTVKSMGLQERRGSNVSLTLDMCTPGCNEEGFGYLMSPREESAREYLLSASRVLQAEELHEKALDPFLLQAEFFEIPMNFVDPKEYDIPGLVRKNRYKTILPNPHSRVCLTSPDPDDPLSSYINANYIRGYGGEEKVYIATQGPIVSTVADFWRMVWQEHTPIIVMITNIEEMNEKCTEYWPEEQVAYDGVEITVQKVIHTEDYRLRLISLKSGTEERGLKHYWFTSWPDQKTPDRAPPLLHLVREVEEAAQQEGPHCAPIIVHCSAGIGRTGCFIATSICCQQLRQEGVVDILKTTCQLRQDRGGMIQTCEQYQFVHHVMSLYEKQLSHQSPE
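Also added – OMFP at 25 µM · Test system – STEP tyrosine phosphatase · Technique – FITC-channel fluorescence of OMFP product · Schedule – 20 min at room temperature, dark · Evaluation – control-normalized % inhibition with plate pattern correction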
Rpn11 block = Rpn11 (PSMD14) deubiquitinase inhibitors, primary screen, biochemical, fluorescence polarization, uHTS; actives 0.59% (n = 360,000); 26S proteasome non-ATPase regulatory subunit 14 (Homo sapiens), O00487; inhibition, % at 20 µM; human 26S proteasome, Ub4-pepOG fluorescence polarization; 20S core pre-blocked with epoxomicin;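 active = inhibition at 20 µM, scaled to each plate's controls, above about 33%, limit read from the data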
DNMT1 block = human DNMT1 methyltransferase inhibitors, primary screen, biochemical, molecular beacon, fluorescence, HinP1I cleavage, uHTS. actives 0.83% (n = 360,000). inhibition (reported as % activation of signal), % at 10 µM. DNA (cytosine-5)-methyltransferase 1 (Homo sapiens), P26358; in the data active = inhibition above about 50%
LMPTP inh = LMPTP phosphatase inhibitors, primary screen, biochemical, fluorescence intensity, uHTS | Low molecular weight phosphotyrosine protein phosphatase (Homo sapiens), P24666 | recombinant LMPTP-A, OMFP fluorogenic substrate | inhibition, % at 20 µM | actives 0.22% (n = 360,000);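 active = compounds that cut the enzyme signal by at least half of the control window in the single-dose screen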;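 also: plate controls were DMSO wells with enzyme plus substrate for no effect and substrate without enzyme for full effect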
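Buffer or medium: Bis-Tris pH 6.0, DTT, detergent; Assay system: LMPTP-A enzyme; Quantity: 0.625 nM enzyme; Detection: endpoint fluorescence intensity; Times: 50 min dark incubation at room temperature; Controls: substrate-only low control, DMSO enzyme-plus-substrate high control; Doses: single 20 µM dose; Read-out: percent inhibition versus substrate-only and uninhibited controls; Reagent: 400 µM OMFP.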
Scp-1 inhibitor = Scp-1 phosphatase inhibitors, primary screen, biochemical, colorimetric, uHTS; inhibition, % at 20 µM; actives 0.88% (n = 340,000); Recombinant Scp1, phosphopeptide, malachite green phosphate absorbance; Carboxy-terminal domain RNA polymerase II polypeptide A small phosphatase 1 (Homo …;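 active = inhibition above about 50% at 20 µM, limit read from the data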;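 also: plate controls were DMSO wells with enzyme for no effect and wells lacking enzyme for full effect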
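Assay system: SCP-1 catalytic fragment, aa 76-261 | Buffer or medium: Tris acetate buffer pH 5.5 with MgCl2 and Tween-20 | Compound: One concentration, 20 µM, with 1.0% DMSO | Also added: Phospho 17-mer peptide substrate | Signal: Absorbance at 630 nm | Incubation: 45 min enzyme reaction at room temperature | Measure: % inhibition of SCP-1 phosphate liberation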
SUMO1 PPI mod = modulators of SUMO1 protein-protein interactions, primary screen, biochemical, uHTS; Small ubiquitin-related modifier 1 (Homo sapiens), P63165; SUMO1 binding to a labelled peptide, TR-FRET, 1 h; inhibition, % at 20 µM; actives 0.33% (n = 360,000); in the data active = inhibition above about 37%
Target sequence (P63165 whole entry, looked up): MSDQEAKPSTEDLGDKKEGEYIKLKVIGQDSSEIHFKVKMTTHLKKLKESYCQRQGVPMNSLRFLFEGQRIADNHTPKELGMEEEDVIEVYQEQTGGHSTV
Scp-1 conf = Scp-1 phosphatase inhibitors, retest, confirmation, biochemical, colorimetric, single concentration. inhibition, % at 20 µM. actives 61% (n = 2,500). shares compounds with Scp-1 inhibitor. recombinant SCP-1 catalytic domain, phosphate release, malachite green absorbance;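 also: plate controls were DMSO with enzyme for no effect and buffer wells lacking enzyme for full effect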
Scp-1 MG ctr = colorimetric readout interference by compounds, confirmation, artefact control for Scp-1 inhibitor project, biochemical, single concentration | apparent inhibition (interference), % at 20 µM | shares compounds with Scp-1 inhibitor | Colorimetric interference counterscreen, malachite green absorbance 630 nm | 2,500 tested, under 10 active;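 also: compounds added after enzyme reaction finished so only phosphate colour detection is probed; plate controls were DMSO wells with completed Scp-1 reaction for no effect and substrate wells lacking enzyme for full effect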
Scp-1 Tm shift = Scp-1 binding by thermal shift, confirmation, orthogonal assay for Scp-1 inhibitor project, biophysical, differential scanning fluorimetry | Recombinant SCP1, Sypro Orange thermal shift Tm | shares compounds with Scp-1 inhibitor | thermal shift relative to vanadate control, % at 40 µM | actives 25% (n = 1,500);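 active = substances whose mean melting-temperature shift, as a percentage of the reference inhibitor's shift, reaches about 5.3%, limit read from the data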;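 also: 0% = Tm of DMSO wells and 100% = Tm with sodium orthovanadate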
DNMT1 inh conf = DNMT1 methyltransferase inhibitor retest, confirmation, biochemical, molecular beacon, fluorescence, single concentration; shares compounds with DNMT1 block; DNMT1 molecular beacon HinP1I cleavage; inhibition, % at 10 µM; actives 8% (n = 2,300); AID 602385, 2012;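 active = average inhibition of at least 30% in the single-concentration confirmation test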
Beacon interf = counter-screen for DNMT1 inhibitors: spectral interference. shares compounds with DNMT1 block. DNMT1 molecular beacon spectral interference counterscreen, fluorescence 485/520. activation (fluorescence interference), % at 10 µM. actives 1% (n = 2,300). AID 602387;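 active = activation of at least 30% at 10 µM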;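 also: DNMT1 catalytic domain with a HinP1I cleavage step and a FAM/dabcyl DNA beacon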
* marks the source's active call; other numbers are inactive results; . = no result given. Shown are actives, neighbours in structure and some others; about 2.3% of the full set was active somewhere.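 The calls were made as follows, unless noted: active = inhibition of at least 30% at 20 µM; inactive = the rest.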

SMILES	STEP block	Rpn11 block	DNMT1 block	LMPTP inh	Scp-1 inhibitor	SUMO1 PPI mod	Scp-1 conf	Scp-1 MG ctr	Scp-1 Tm shift	DNMT1 inh conf	Beacon interf
CCC1(CC)NC(=O)N(CC(=O)Nc2sc3c(c2C(N)=O)CCC3)C1=O	-2	20	77*	17	68*	25	61*	-8	12*	4	-5
Cc1ccc(C)c(NC(=O)C2CCCN2S(=O)(=O)c2ccc3c(c2)n(C)c(=O)c(=O)n3C)c1 (stereo unspecified)	0	-2	5	-1	-7	7	-6	-10	.	.	.
COC(=O)c1ccc(N2NC(=O)/C(=C/c3ccc(-c4ccc(Cl)c(C(=O)O)c4)o3)C2=O)cc1	30	10	79*	33	76*	23	75*	-8	14*	9	8
CCN(CC)C(CNC(=O)CSc1nnnn1-c1c(C)cccc1C)c1ccco1 (stereo unspecified)	0	4	-2	1	-1	2	.	.	.	.	.
O=C(CN(C(=O)c1csnn1)c1ccc(Cl)cc1)NCc1ccc2c(c1)OCO2	2	5	2	1	2	5	.	.	.	.	.
O=C(O)c1cccc(-n2cccc2/C=C2/NC(=O)N(c3cccc(Cl)c3)C2=O)c1	3	-1	97*	5	85*	35	64*	-16	4	25	4
COc1ccc(C(=O)NCC(=O)Nc2ccc(-c3ccccc3)cc2)cc1	12	5	53*	23	95*	4	84*	-8	-20	1	-4
CC(C)c1ccc(NC(=O)C2CC(=O)N(C(C)C)C2)cc1 (stereo unspecified)	2	-4	0	1	-9	2	-11	-12	.	.	.
CCNC(=O)C1CCCN(C(=O)c2ccc3ccccc3c2)CC1 (stereo unspecified)	3	-11	3	6	.	-4	.	.	.	.	.
CCn1c(=S)sc2c(=O)n(CC(=O)Nc3ccc(Cl)cc3)c(C)nc21	-2	2	-1	2	-11	-3	.	.	.	.	.
CCOC(=O)C1(C)CCCCN1C(=O)c1cccc(Cl)c1 (stereo unspecified)	-2	-3	7	-1	.	2	.	.	.	.	.
O=C(O)c1cc2c(s1)-c1ccccc1CC2	-5	2	1	-1	-7	-8	.	.	.	.	.
CN(C)c1ccc(CNC(=O)c2cc(S(=O)(=O)N3CCOCC3)cn2C)cc1	6	6	-2	-1	-3	4	.	.	.	.	.
COc1ccc(N2CCN(C(CNC(=O)C(C)C)c3ccc4c(c3)OCO4)CC2)cc1 (stereo unspecified)	3	-8	-1	-1	34	-2	.	.	.	.	.
CN(C)/C=C/C=C1C(=O)CCCC1=O	2	-18	55*	0	58*	-6	49*	-6	-9	0	1
C[C@H]1CN([C@@H](C)CO)C(=O)c2cc(C#CCC3CCCC3)cnc2O[C@@H]1CN(C)C(=O)CC1CC1	0	4	11	0	.	3	.	.	.	.	.
CSc1cccc(N2CC(C(=O)N3CCN(S(=O)(=O)c4ccccc4Cl)CC3)CC2=O)c1 (stereo unspecified)	0	-2	1	1	-8	3	.	.	.	.	.
CCN(CC)C(=O)CSc1ncnc2c(-c3cccs3)nsc12	4	13	97*	45	76*	24	61*	-15	6.0*	5	6
Cc1nn(-c2ccc(F)cc2)c(Cl)c1/C=N/NC(=O)c1cccc(S(=O)(=O)N2CCCC2)c1	14	14	75*	3	50*	1	35*	-10	-16	0	-9
COc1ccc(S(=O)(=O)N2CCOCC2)cc1NC(=O)c1cccc(-n2cccc2)c1	0	30	73*	13	58*	23	-7	-18	.	0	-5
O=C(O)c1cccc2c1C(=O)N(c1ccc3c(c1)Cc1ccccc1-3)C2=O	4	3	2	-1	64*	-21	60*	-17	-14	.	.
NC(=O)C[n+]1cccc2ccccc21	-5	-50	0	0	99*	-21	-7	-12	.	.	.
Cc1cc(C)n(-c2nc3c(c(=O)[nH]c(=O)n3C)n2Cc2ccccc2)n1	6	0	1	-1	-2	-3	.	.	.	.	.
COc1ccc(OC)c([N+](=O)[O-])c1C(N)=O	21	-18	75*	14	68*	5	62*	-7	-10	2	-2
O=C(O)C1=C(C(=O)O)C2C=CC1C2	33	0	60*	1	72*	24	52*	-15	-3	5	2
CN(C)S(=O)(=O)c1ccc2c(c1)Cc1cc(S(=O)(=O)N(C)C)ccc1-2	2	-4	1	1	-12	5	.	.	.	.	.
CN(CC(=O)O)Cc1oc(CO)cc(=O)c1O	2	-3	9	0	2	-4	.	.	.	.	.
Cc1ccc(OCC(=O)Nc2nnc(S(=O)(=O)N3CCCCC3)s2)cc1	3	19	89*	31	71*	43*	57*	-20	5.7*	13	0
CCc1cccc(C)c1NC(=O)CCCN1C(=O)CN(C)C1=O	-2	-5	18	-1	-2	0	-11	-13	.	.	.
O=C(CCc1n[nH]c(=O)[nH]c1=O)N/N=C/c1ccco1	38	-30	51*	40	81*	31	56*	-7	-1	2	7
